# The list is not random: actives were taken first. Their share in the collection is about 1.8%.
# MIN6 prolif = inducers of MIN6 beta-cell proliferation, primary screen, ATP luminescence, uHTS | MIN6 cells proliferation, ATPlite luminescence, 48 h; cells starved in 0.2% serum; 100% = growth in 10% serum | proliferation, % at 10 µM | hit rate 0.29% among 330,000;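 active = compounds whose signal lies at least 3.5 SD above the mean of all wells on their plate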;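 note: 0% = DMSO-treated cells in low-serum medium and 100% = 10% serum control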
# SKN-1 block = suppressors of acrylamide-induced Pgst-4::GFP reporter in worms, primary screen, SKN-1 inhibitor project, whole organism, uHTS, GFP/RFP fluorescence ratio, strain VP596. inhibition, % at 21.8 µM. hit rate 0.49% among 360,000. AID 624304, 2012. C. elegans VP596 Pgst-4::GFP/RFP ratio, 24 h;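 active = interference check ratio from 0.5 to 1.5 plus GFP to RFP signal ratio inhibition reaching or exceeding a fixed threshold, cut at about 30% in these data, passing the limit was not always enough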
# MsrA inh = bovine MsrA enzyme inhibitors, primary screen, biochemical, absorbance, HTS. hit rate 0.75% among 360,000. purified bovine MsrA, absorbance read-out. inhibition, % at 15.5 µM; in the data active = inhibition above about 4.5%;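 note: 0% = vehicle wells with enzyme and 100% = reference inhibitor wells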
# MsrA act = bovine MsrA enzyme activators, primary screen, biochemical, absorbance, HTS; hit rate 0.3% among 360,000; activation, % at 10.6 µM; AID 602163, 2012; Methionine sulfoxide reductase A (Bos taurus); purified bovine MsrA, absorbance read-out; in the data active = activation above about 7.5%;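 note: 0% = vehicle and 100% = reference activator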
# MT1-MMP act inh = blockers of MT1-MMP proenzyme processing, primary screen, HT1080 RFP-PRO-GFP cells, GFP/RFP fluorescence; Matrix metalloproteinase-14 (Homo sapiens), P50281; GFP/RFP ratio fluorescence, overnight; percent of plate control window, DMSO zero; GFP/RFP ratio change, % at 20 µM; hit rate 0.061% among 360,000; AID 651647, 2012;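 active = GFP/RFP ratio change of at least 30% with cell ATP level not reduced by more than half and red fluorescence within 50% of control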
#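 Material: RFP-PRO-GFP reporter HT1080 cells. Dosing: single-point 20 µM compound, 1% DMSO. Controls: DMSO and RFP-L50D-GFP cell wells. Timing: cells overnight before dosing, compound overnight, 37 °C, 5% CO2. Measure: GFP/RFP fluorescence ratio.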
# DAGLB inh = DAGLB lipase inhibitors, primary screen, biochemical, fluorescence, HTS; hit rate 0.059% among 340,000; HEK293T DAGLB membrane lysate, EnzChek fluorogenic substrate; inhibition, % at 5.17 µM; Diacylglycerol lipase-beta (Homo sapiens), Q8NCG7; in the data active = inhibition above about 34%;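 note: 0% = enzyme with vehicle and 100% = wells lacking enzyme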
# Target sequence (Q8NCG7 whole entry, looked up): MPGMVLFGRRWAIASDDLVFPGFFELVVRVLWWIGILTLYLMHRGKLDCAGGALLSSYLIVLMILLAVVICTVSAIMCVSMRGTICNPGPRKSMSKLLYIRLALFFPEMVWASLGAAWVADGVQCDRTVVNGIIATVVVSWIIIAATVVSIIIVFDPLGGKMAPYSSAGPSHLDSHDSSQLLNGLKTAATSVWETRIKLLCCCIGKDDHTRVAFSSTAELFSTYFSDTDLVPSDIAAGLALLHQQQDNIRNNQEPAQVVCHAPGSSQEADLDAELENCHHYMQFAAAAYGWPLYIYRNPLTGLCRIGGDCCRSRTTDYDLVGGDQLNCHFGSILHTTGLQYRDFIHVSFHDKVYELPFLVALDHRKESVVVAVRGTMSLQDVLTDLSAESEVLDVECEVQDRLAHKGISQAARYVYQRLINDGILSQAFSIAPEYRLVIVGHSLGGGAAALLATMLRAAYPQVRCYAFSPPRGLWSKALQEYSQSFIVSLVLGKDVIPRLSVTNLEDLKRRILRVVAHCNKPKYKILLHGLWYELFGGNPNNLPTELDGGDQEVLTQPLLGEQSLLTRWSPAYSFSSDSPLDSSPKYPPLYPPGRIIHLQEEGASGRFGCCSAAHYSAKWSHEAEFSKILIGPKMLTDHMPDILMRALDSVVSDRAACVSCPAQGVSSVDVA
# The depositor's hits bear a star; / = no result shown.
SMILES,MIN6 prolif,SKN-1 block,MsrA inh,MsrA act,MT1-MMP act inh,DAGLB inh
CC1(C(=O)Nc2cnc3ccccc3c2)CCN1C(=O)c1ccccc1CCc1ccccc1 (stereo not drawn),/,39.1*,1.4,-2.3,-3.3,/
Nc1nc(-c2ccc(-c3ccccc3)cc2)cs1,-4.7,66.2*,-0.2,-1.8,-3.3,-0.1
Cc1cc(N2CCN(CC(C)(C)O)C[C@@H]2C)ccc1N1CCN(Cc2ccccc2)[C@H](C)C1,/,/,-0.4,/,/,/
COC(=O)C1=C(C)N(Cc2ccc(C(F)(F)F)cc2)C(=NCc2ccc(OC)cc2)NC1c1ccccc1 (stereo not drawn),/,/,-0.9,/,/,/
c1ccc2sc(SCc3ccc(-c4nnco4)cc3)nc2c1,0.0,54.4*,0.3,-4.0,1.6,-1.9
Fc1ccc(-c2nnc(-c3ccc(F)cc3)o2)cc1,-2.2,38.7*,-1.4,-4.6,-1.2,-7.8
CCCN(CCC)Cc1cc(=O)oc2ccccc12,/,/,0.4,/,/,/
O=S(=O)(c1ccc2[nH]ccc2c1)N1CCCCCC1,0.6,-0.9,1.6,-1.4,-1.9,-0.6
CN(C(=O)c1ccco1)c1nc(-c2ccccc2)cs1,-2.3,40.1*,-1.3,-2.5,1.0,-13.4
CCOC(=O)C1CCN(C2=NC(=O)/C(=C/c3ccc(Cl)cc3)S2)CC1,-4.7,15.0,4.7*,-2.8,0.8,-2.2
CCn1c(CCC(=O)Nc2nc3c(s2)CCCC3)nc2cc(S(=O)(=O)N(C)C)ccc21,-3.6,54.5*,0.2,-3.0,-1.6,-0.3
Cc1ccc(/C=C/C(=O)OCC(=O)NCc2ccccc2)o1,-0.8,4.6,4.4,-5.6,6.4,1.1
Brc1ccc(Oc2nnnn2-c2ccccc2)cc1,2.5,36.8*,1.1,-7.6,1.7,-8.0
Brc1ccsc1-c1csc(-c2ccncc2)n1,-2.2,39.8*,1.7,-1.4,-1.7,-6.5
Fc1ccc(-c2cn3cc(C(F)(F)F)cc(Cl)c3n2)cc1,-0.9,35.0*,-0.2,-5.6,0.1,-7.1
Nc1ccc2c(Cl)cc(Cl)cc2c1,/,63.0*,0.0,-0.6,-2.8,-3.1
CCOC(=O)c1c(C)oc2c1c(C=NC1CCS(=O)(=O)C1)c(O)c1ccccc12 (stereo not drawn),/,3.5,0.7,-1.2,3.1,-0.1
Cc1cc(C)c(S(=O)(=O)/N=C2/C=C(SCC(=O)O)C(=O)c3ccccc32)cc1C,-5.2,7.0,/,9.4*,-2.7,6.5
Cc1ccc(C)c(-n2sc3ccc(F)cc3c2=O)c1,-7.3,0.0,1.3,13.0*,7.5,5.6
CCCCCCn1c(N2CCN(c3cccc(Cl)c3)CC2)nc2c1c(=O)[nH]c(=O)n2C,-5.0,37.8*,-0.3,0.9,4.1,0.0
CCN1/C(=C/c2cccc[n+]2C)Sc2ccc(OC)cc21,-4.9,4.2,0.1,-0.9,-80.9,-0.4
O=C(/C=C/c1ccc2c(c1)OCO2)N1CCN(c2n[nH]c(=O)[nH]c2=O)CC1,-0.2,-0.6,4.6*,0.0,6.8,0.8
CC(=O)NS(=O)(=O)c1ccc(Nc2ccc([N+](=O)[O-])c3nonc23)cc1,4.2,35.4*,1.6,-1.1,-44.8,4.9
COc1cccc(/C=N/NC(=O)c2ccc(-c3ccccc3)cc2)c1O,-3.5,12.1,2.2,-4.8,8.3,7.1
Cc1ccc(S(=O)(=O)Nc2ccccc2CNC2CCCCC2)cc1,-2.6,6.8,1.3,-2.4,-3.9,-0.3
SMILES,MIN6 prolif,SKN-1 block,MsrA inh,MsrA act,MT1-MMP act inh,DAGLB inh
Cc1cccc(-n2nc3c(c2NC(=O)C2CC2)CS(=O)(=O)C3)c1C,0.1,35.2*,-0.4,-2.7,-0.4,1.3
C=CCCC1CN(Cc2ccc(OC)cc2)S(=O)(=O)c2c(NCc3cc(OC)c(OC)c(OC)c3)cccc2O1 (stereo not drawn),/,/,0.5,/,/,/
COc1ccc(/C=C(\C#N)C(=O)N=CN(C)C)cc1,-2.0,3.9,0.9,-1.9,0.4,1.2
CN(C)S(=O)(=O)c1ccc(S(=O)(=O)NC2CCOC(C)(C)C2)cc1 (stereo not drawn),-3.5,1.7,0.7,-9.0,-1.8,-1.4
COc1ccc(NC(=O)Nc2ccc(N3CCOCC3)c3nonc23)c(OC)c1,-0.9,44.0*,-0.2,-2.5,24.1,5.6
CCc1cc2c(nc1CC)CCCN2S(=O)(=O)c1ccc(F)cc1,/,/,-0.2,/,/,/
c1ccc(-c2cc3nccc(-c4ccccn4)n3n2)cc1,2.5,39.3*,1.4,-3.3,-0.7,-6.2
CN1OC[C@@H]2CN[C@H](c3ccc(-n4ccnc4)cc3)C[C@@H]21,/,/,-0.8,/,/,/

# Screens (PubChem)
